Where “and” joins values, the source holds several entries; their conditions need not be identical. Identical values can stand only once.
Experiments:
[1] = target: T1, Peroxisome proliferator-activated receptor gamma (Homo sapiens, UniProt P37231)
T1 sequence (P37231 whole entry): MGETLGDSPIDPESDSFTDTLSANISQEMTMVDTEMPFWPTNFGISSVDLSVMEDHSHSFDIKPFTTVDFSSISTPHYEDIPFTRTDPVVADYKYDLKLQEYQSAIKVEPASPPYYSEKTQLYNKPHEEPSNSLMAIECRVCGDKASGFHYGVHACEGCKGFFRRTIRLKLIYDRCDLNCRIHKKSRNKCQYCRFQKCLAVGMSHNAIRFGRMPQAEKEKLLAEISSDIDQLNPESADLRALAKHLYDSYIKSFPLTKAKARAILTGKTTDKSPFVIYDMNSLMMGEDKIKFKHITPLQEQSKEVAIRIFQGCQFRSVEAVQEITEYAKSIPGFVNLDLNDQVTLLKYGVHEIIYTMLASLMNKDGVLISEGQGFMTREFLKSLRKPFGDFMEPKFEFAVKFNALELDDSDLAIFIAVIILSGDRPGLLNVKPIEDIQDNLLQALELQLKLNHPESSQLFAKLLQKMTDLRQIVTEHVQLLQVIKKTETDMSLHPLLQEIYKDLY

[2] = target: T2, Peroxisome proliferator-activated receptor alpha (Homo sapiens, UniProt Q07869)
T2 sequence (Q07869 whole entry): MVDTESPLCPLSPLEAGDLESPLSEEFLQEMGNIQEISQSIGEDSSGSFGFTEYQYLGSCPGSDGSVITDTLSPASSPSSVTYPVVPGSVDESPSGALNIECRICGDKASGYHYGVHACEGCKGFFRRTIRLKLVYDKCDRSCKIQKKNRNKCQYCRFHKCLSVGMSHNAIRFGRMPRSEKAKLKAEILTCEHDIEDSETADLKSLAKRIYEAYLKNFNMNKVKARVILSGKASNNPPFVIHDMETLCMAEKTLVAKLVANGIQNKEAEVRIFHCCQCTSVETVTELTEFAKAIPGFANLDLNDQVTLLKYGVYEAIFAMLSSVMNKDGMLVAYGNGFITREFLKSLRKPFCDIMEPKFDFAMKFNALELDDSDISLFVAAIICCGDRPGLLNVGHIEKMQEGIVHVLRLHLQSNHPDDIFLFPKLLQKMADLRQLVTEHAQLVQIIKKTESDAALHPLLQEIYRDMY

[3] = system: Rattus norvegicus; experiment: Brown adipose tissue weight in Sprague-Dawley rat after 30 mg/kg peroral administration; conditions: route oral
[4] = system: Rattus norvegicus; experiment: Heart weight of Sprague-Dawley rat after 10 mg/kg peroral administration; conditions: route oral
[5] = system: Rattus norvegicus; experiment: Heart weight of Sprague-Dawley rat after 30 mg/kg peroral administration; conditions: route oral
[6] = system: Rattus norvegicus; experiment: Body weight of Sprague-Dawley rat after 30 mg/kg peroral administration; conditions: route oral
[7] = system: Rattus norvegicus; experiment: Body weight of Sprague-Dawley rat after 10 mg/kg peroral administration; conditions: route oral
[8] = system: Rattus norvegicus; experiment: Total Cholesterol change in Sprague-Dawley rat after 30 mg/kg peroral administration; conditions: route oral
[9] = target: T2, Peroxisome proliferator-activated receptor alpha; remark: listed apart in the source
[10] = system: Mus musculus; experiment: Fasting plasma glucose levels after 30 mg/kg peroral administration in db/db Mouse; type: functional; conditions: route oral
Summary of the method: (§1)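 db/db (lepr db-3J/lepr db-3J) mice dosed orally once daily for 11 days; fasting plasma glucose measured at day 11. Correction is expressed as mean glucose lowering, as a percentage of the difference between vehicle-treated db/db and lean control mice.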

[11] = system: Rattus norvegicus; experiment: Brown adipose tissue weight in Sprague-Dawley rat after 10 mg/kg peroral administration; conditions: route oral
[12] = target: T1, Peroxisome proliferator-activated receptor gamma; experiment: Binding affinity towards peroxisome proliferator activated receptor gamma (PPAR gamma): Weakly active
[13] = target: T1, Peroxisome proliferator-activated receptor gamma; remark: listed apart in the source
[14] = system: Mus musculus; experiment: Fasting plasma glucose level after 10 mg/kg peroral administration in db/db Mouse; type: functional; conditions: route oral
Summary of the method: as §1

[15] = system: Rattus norvegicus; experiment: Total Cholesterol change in Sprague-Dawley rat after 10 mg/kg peroral administration; conditions: route oral
[16] = system: Rattus norvegicus; experiment: Triglyceride change in Sprague-Dawley rat after 30 mg/kg peroral administration; conditions: route oral
[17] = system: Rattus norvegicus; experiment: Triglyceride change in Sprague-Dawley rat after 10 mg/kg peroral administration; conditions: route oral
[18] = system: Rattus norvegicus; experiment: Body weight of Sprague-Dawley rat after 150 mg/kg peroral administration; conditions: route oral
[19] = system: Rattus norvegicus; experiment: Total Cholesterol change in Sprague-Dawley rat after 150 mg/kg peroral administration; conditions: route oral
[20] = target: T2, Peroxisome proliferator-activated receptor alpha; experiment: Binding affinity towards human peroxisome proliferator activated receptor alpha (PPAR alpha) by HTRF assay; Weakly active
[21] = target: T1, Peroxisome proliferator-activated receptor gamma; experiment: Binding affinity towards peroxisome proliferator activated receptor gamma (PPAR gamma); Not active
Summary of the method: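 Scintillation proximity (SPA) radioligand binding assay run at 15 C. The IC50 is converted to an apparent Ki with the Cheng-Prusoff equation.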

[22] = system: Mus musculus; experiment: Fasting plasma glucose levels after 150 mg/kg peroral administration in db/db Mouse; type: functional; conditions: route oral
Summary of the method: as §1

[23] = system: Rattus norvegicus; experiment: Brown adipose tissue weight in Sprague-Dawley rat after 150 mg/kg peroral administration; conditions: route oral
[24] = system: Rattus norvegicus; experiment: Heart weight of Sprague-Dawley rat after 150 mg/kg peroral administration; conditions: route oral
[25] = system: Rattus norvegicus; experiment: Triglyceride change in Sprague-Dawley rat after 150 mg/kg peroral administration; conditions: route oral
[26] = system: Mus musculus; experiment: Fasting plasma glucose levels after 15 mg/kg peroral administration in db/db Mouse; type: functional; conditions: route oral
Summary of the method: as §1

[27] = system: Mus musculus; experiment: Fasting plasma glucose levels after 5 mg/kg peroral administration in db/db Mouse; type: functional; conditions: route oral
Summary of the method: as §1

[28] = target: T1, Peroxisome proliferator-activated receptor gamma; experiment: Binding affinity towards peroxisome proliferator activated receptor gamma (PPAR gamma); weakly active
[29] = target: T2, Peroxisome proliferator-activated receptor alpha; experiment: Binding affinity towards peroxisome proliferator activated receptor alpha (PPAR alpha); weakly active
[30] = system: Mus musculus; experiment: Fasting plasma glucose levels after 3 mg/kg peroral administration in db/db Mouse; type: functional; conditions: route oral
Summary of the method: as §1

[31] = system: Mus musculus; experiment: Fasting plasma glucose levels after 1 mg/kg peroral administration in db/db Mouse; type: functional; conditions: route oral
Summary of the method: as §1

[32] = Bioavailability was determined in rat; type: ADME, organism-based; conditions: in vivo

COC(=O)c1cc(C)c(OC(C(=O)O)c2ccccc2)c(C)c1 (stereo not given)
Ki [1]: > 10000 nM
Ki [2]: 225 nM

CCCc1cc(C(=O)CC)c(O)c(CCC)c1OC(C(=O)O)c1ccccc1 (stereo not given)
BAT weight [3]: 0.34 g
Heart weight [4]: 1.11 g
Heart weight [5]: 1.06 g
Body weight [6]: 294 g
Body weight [7]: 290 g
Change [8]: -7%
EC50 [9]: 37 nM
FPG correction [10]: 55%
BAT weight [11]: 0.29 g
Ki [12]: Partially active
EC50 [13]: 1090 nM
FPG correction [14]: 42%
Change [15]: -36%
Ki [2]: 81 nM
Change [16]: -8%
Change [17]: -64%

CCCc1cc2c(C(F)(F)F)noc2c(CCC)c1OC(C(=O)O)c1ccc(CCc2ccccn2)cc1 (stereo not given)
EC50 [9]: 28 nM
EC50 [13]: 110 nM
FPG correction [14]: 75%
Ki [1]: 197 nM
Ki [2]: 65 nM

CCCc1c(O)c(C(=O)CC)cc(Cl)c1OC(C(=O)O)c1ccccc1 (stereo not given)
EC50 [9]: 804 nM
EC50 [13]: 3760 nM
Ki [1]: 985 nM
Ki [2]: 293 nM

CCCc1c(OC(C(=O)O)c2ccccc2)ccc2c(C(F)(F)F)noc12 (stereo not given)
EC50 [9]: 836 nM
FPG correction [10]: -5%
Ki [12]: Partially active
EC50 [13]: 4600 nM
Ki [2]: 98 nM

CC(C)(Oc1ccc(C(=O)c2ccc(Cl)cc2)cc1)C(=O)O [FENOFIBRIC ACID]
Body weight [18]: 308 g
Change [19]: -18%
Ki [20]: Partially active
Ki [21]: Not Active
FPG correction [22]: 17%
BAT weight [23]: 0.33 g
Heart weight [24]: 1.18 g
Ki [2]: 35000 nM
Change [25]: -23%

CCCc1cc(C(=O)OC)cc(Cl)c1OC(C(=O)O)c1ccccc1 (stereo not given)
Ki [1]: 8530 nM
Ki [2]: 57 nM

CCCc1c(OC(C(=O)O)c2ccccc2)c(Cl)cc2c(CC)noc12 (stereo not given)
BAT weight [3]: 0.34 g
Heart weight [5]: 1.22 g
Body weight [6]: 312 g
Change [8]: -9%
EC50 [9]: 162 nM
FPG correction [26]: 47%
EC50 [13]: 1120 nM
FPG correction [27]: 10%
Ki [2]: 38 nM
Ki [28]: Partially active
Change [16]: -11%

CCCc1cc2c(C(F)(F)F)noc2c(CCC)c1O[C@@H](C(=O)O)c1ccccc1
Ki [29]: Partially active
EC50 [13]: 3150 nM
Ki [28]: Partially active

CCCc1cc2c(C(F)(F)F)noc2c(CCC)c1OC(C(=O)O)c1ccc(C(F)(F)F)cc1 (stereo not given)
BAT weight [3]: 0.27 g
Heart weight [5]: 1.14 g
FPG correction [30]: 41%
Body weight [6]: 318 g
Change [8]: -32%
EC50 [9]: 23 nM
EC50 [13]: 79 nM
FPG correction [14]: 83%
FPG correction [31]: 21%
Ki [1]: 104 nM
Ki [2]: 18 nM
Change [16]: -41%

CCCc1cc2c(C(F)(F)F)noc2c(CCC)c1OC(C(=O)O)c1ccc(C(C)C)cc1 (stereo not given)
FPG correction [30]: 31%
FPG correction [14]: 61%

CCCc1cc2c(C(F)(F)F)noc2c(CCC)c1OC(C(=O)O)c1ccc(OCc2ccccn2)cc1 (stereo not given)
BAT weight [3]: 0.42 g
Heart weight [5]: 1.15 g
Body weight [6]: 297 g
Change [8]: -38%
EC50 [9]: 19 nM
FPG correction ([10]; 30 mg/kg): 90% and 51%
EC50 [13]: 47 nM
Ki [1]: 268 nM
Ki [2]: 64 nM
Change [16]: -47%

CCCc1cc2c(C(F)(F)F)noc2c(CCC)c1O[C@H](C(=O)O)c1ccccc1
EC50 [13]: 194 nM
FPG correction [14]: 50%
Ki [1]: 618 nM
Ki [2]: 12 nM

CCCc1cc(C(=O)OC)cc(CCC)c1OC(C(=O)O)c1ccccc1 (stereo not given)
Ki [1]: 1100 nM
Ki [2]: 63 nM

CCCc1cc2c(C(F)(F)F)noc2c(CCC)c1OC(C(=O)O)c1ccccc1 (stereo not given)
BAT weight [3]: 0.28 g
bioavailability [32]: 11%
Heart weight [5]: 1.05 g
Body weight [6]: 276 g
Change [8]: -27%
EC50 [9]: 15 nM
FPG correction [10]: 91%
EC50 [13]: 365 nM
Ki [1]: 956 nM
Ki [2]: 37 nM
Change [16]: -52%

CCCc1cc2c(C(F)(F)F)noc2c(CCC)c1OC(C(=O)O)c1ccc(Cl)cc1 (stereo not given)
BAT weight [3]: 0.22 g
Heart weight [5]: 1.17 g
FPG correction [30]: 31%
Body weight [6]: 297 g
Change [8]: -23%
EC50 [9]: 10 nM
EC50 [13]: 110 nM
FPG correction [14]: 74%
Ki [1]: 175 nM
Ki [2]: 105 nM
Change [16]: -56%

CCCc1cc(C(=O)OC)cc(C)c1OC(C(=O)O)c1ccccc1 (stereo not given)
Ki [1]: 5940 nM
Ki [2]: 28 nM

CCCc1cc2c(CC)noc2c(CCC)c1OC(C(=O)O)c1ccccc1 (stereo not given)
EC50 [9]: 80 nM
EC50 [13]: 560 nM
Ki [1]: 2680 nM
Ki [2]: 61 nM

From ChEMBL document CHEMBL1136228 (Bioorg Med Chem Lett, 2003)
